Measurements from article PMC7316614 (ACS nano, 2020).
Peptide text beside a SMILES is read from it.

What was measured:
HS-5 cells [1] = assay: Multidrug resistance; assay type: cell-based; details: normal cell line, Figure S5
HepG2 cells [2] = assay: Cell viability / cytotoxicity; assay type: cell-based
Summary of the method: (§1)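 HeLa and HepG2 grown in MEM with 10% (vol/vol) FBS and 0.5% (vol/vol) each penicillin and streptomycin, at 37 °C under 5% CO2. IC50 taken on the 2nd day of exposure to the test compound. Means ± SD from n > 3 independent experiments; significance by t-test.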

Drug loading efficiency = assay type: physicochemical; details: determined from the LE%
[3] = tested on: cytochrome c in HepG2 cells; assay: Cytochrome c in cytosol, Western blot; assay type: cell-based; details: 100, 50, 25 μM, 48 h
Summary of the method: (§2)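 Cells were exposed to the test compound for 48 h (HepG2: 100, 50, 25 and 0 μM). The cytosol fraction was blotted for cytochrome c. Protein was quantified by Coomassie, and 20 μg per lane was run on SDS-PAGE and transferred to PVDF. Bands were quantified by densitometry. Data are means ± SD, n > 3, t-test.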

[4] = tested on: cytochrome c in HeLa cells; assay: Cytochrome c in cytosol, Western blot; assay type: cell-based; details: different concentration, Figure S17
Summary of the method: as §2

HeLa cells [5] = assay: Mitochondrial membrane potential by Rhodamine 123; assay type: cell-based; details: 48h, Rhodamine 123, Figure S15
enterokinase (ENTK) = enterokinase (ENTK) (Homo sapiens, UniProt P98073); assay: Enzymatic cleavage by ENTK; assay type: biochemical; details: Flag-(C16)2 at 200 μM (above CMC), Figure S7D
AML12 cells = assay: Cell viability / cytotoxicity; assay type: cell-based
HeLa cells [6] = assay: Cell viability / cytotoxicity; assay type: cell-based; details: Flag-(C16)2 alone, 48h
Summary of the method: as §1

HepG2 cells [7] = assay: Mitochondrial accumulation, fluorescence imaging with MitoTracker; assay type: cell-based; details: Flag-(C16)2, 48h
HS-5 cells [8] = assay: Cell viability / cytotoxicity; assay type: cell-based
Self-assembly = assay type: physicochemical; details: 50 μM
[9] = Critical micelle concentration; assay type: physicochemical; details: Figure S6
HepG2 cells [10] = assay: Mitochondrial membrane potential by Rhodamine 123; assay type: cell-based; details: 50 μM, 48 h
[11] = Solubility of the enzymatic product; assay type: physicochemical; details: direct suspension of the enzymatic product

Chain of enterokinase (ENTK) (P98073 whole entry, species assumed): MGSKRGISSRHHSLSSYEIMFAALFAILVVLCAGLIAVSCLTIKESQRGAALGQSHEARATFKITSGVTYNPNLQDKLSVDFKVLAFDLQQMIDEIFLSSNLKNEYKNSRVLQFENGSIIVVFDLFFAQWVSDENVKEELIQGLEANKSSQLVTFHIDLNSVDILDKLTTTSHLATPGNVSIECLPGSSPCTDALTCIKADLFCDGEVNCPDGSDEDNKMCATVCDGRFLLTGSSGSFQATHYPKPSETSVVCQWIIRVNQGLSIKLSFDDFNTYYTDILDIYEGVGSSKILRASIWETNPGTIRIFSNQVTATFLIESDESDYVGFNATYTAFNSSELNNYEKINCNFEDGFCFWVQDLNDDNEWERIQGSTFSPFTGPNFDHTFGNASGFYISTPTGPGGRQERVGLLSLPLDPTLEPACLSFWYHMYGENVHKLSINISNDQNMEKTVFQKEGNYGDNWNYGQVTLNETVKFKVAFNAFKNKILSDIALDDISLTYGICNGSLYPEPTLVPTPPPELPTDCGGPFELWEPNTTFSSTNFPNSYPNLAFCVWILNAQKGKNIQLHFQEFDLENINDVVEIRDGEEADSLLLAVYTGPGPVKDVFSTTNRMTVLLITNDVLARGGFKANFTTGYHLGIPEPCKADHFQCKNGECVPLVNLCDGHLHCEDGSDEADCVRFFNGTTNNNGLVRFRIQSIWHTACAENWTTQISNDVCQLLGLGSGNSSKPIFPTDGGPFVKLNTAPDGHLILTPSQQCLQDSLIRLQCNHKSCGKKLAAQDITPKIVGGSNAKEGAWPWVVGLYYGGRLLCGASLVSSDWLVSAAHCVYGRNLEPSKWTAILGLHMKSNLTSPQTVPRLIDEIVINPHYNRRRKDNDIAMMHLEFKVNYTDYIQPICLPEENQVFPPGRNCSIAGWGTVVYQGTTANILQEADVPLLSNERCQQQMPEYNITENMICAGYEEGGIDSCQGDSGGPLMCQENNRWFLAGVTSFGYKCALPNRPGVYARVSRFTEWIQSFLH

Compound: O=C(N[C@H](CO)[C@H](O)c1ccc([N+](=O)[O-])cc1)C(Cl)Cl [CLRP, chloramphenicol, reference compound]
- change of MDR, HS-5 (HS-5 cells [1]): Neither CLRP nor CLRP mixed with Flag-(C16)2 significantly change the MDR
- cell viability, HepG2 (HepG2 cells [2]; free CLRP alone, Figure 2A): hardly suppresses the viability

Compound: CCCCCCCCCCCCCCCCNC(=O)CC[C@H](NC(=O)CNC(=O)[C@H](CCCCN)NC(=O)[C@H](CC(=O)O)NC(=O)[C@H](CC(=O)O)NC(=O)[C@H](CC(=O)O)NC(=O)[C@H](CC(=O)O)NC(=O)[C@H](CCCCN)NC(=O)[C@H](Cc1ccc(O)cc1)NC(=O)[C@@H](N)CC(=O)O)C(=O)NCCCCCCCCCCCCCCCC [Flag-(C16)2] (HELM PEPTIDE1{D.Y.K.D.D.D.D.K.G.E.[CCCCCCCCCCCCCCCCN[*:1]]}|CHEM1{[CCCCCCCCCCCCCCCCN[*:1]]}$PEPTIDE1,CHEM1,10:R3-1:R1$$$V2.0)
- encapsulation capacity (EC) (Drug loading efficiency): 66.7 μg CLRP in per mg Flag-(C16)2 micelles
- cytochrome c in the cytosol, HepG2 [3]: increased cytochrome c
- cytochrome c in the cytosol, HeLa [4]: increased cytochrome c
- mitochondrial membrane potential, HeLa (HeLa cells [5]): reduced mitochondrial membrane potential
- hydrolysis by ENTK (enterokinase (ENTK)): hydrolyzes
- cell death, AML12 (AML12 cells): hardly induces cell death
- cell viability, HeLa (HeLa cells [6]): decrease of cell viability
- mitochondrial morphology, HepG2 (HepG2 cells [7]): fragmental mitochondria
- cell death, HS-5 (HS-5 cells [8]): hardly induces cell death
- self-assembly after adding ENTK (Self-assembly; ENTK, 24 h, 37 °C, static light scattering): larger micelle-like aggregates
- self-assembly in solution (Self-assembly; before ENTK): self-assembles into nanoparticles
- critical micelle concentration (CMC) [9]: 43 µM
- mitochondrial membrane potential, HepG2 (HepG2 cells [10]): reduced mitochondrial membrane potential
- cell viability, HepG2 (HepG2 cells [2]; Flag-(C16)2 alone, 48h): decrease of cell viability

Compound: Gly-Glu-(C16)2
- solubility [11]: poor solubility
